Records with an inconclusive call do not appear. Activity calls are given as the source filed them.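 Rule for the calls: active = compounds whose fitted caspase activation AC50 is no more than tenfold above the top tested dose; inconclusive = flat fit with 30 to 70% activity, or a failed fit; inactive = the rest.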
What follows are compounds tested on MEF Bax/Bak KO A1-BIM, caspase-Glo luminescence, 3 h (assay: caspase signal in Bax-Bak null A1-BIM cells – cell-based, Bax-Bak knockout MEF, A1-2A-BIM, luminescence, counter-screen for A1 inhibitor project, dose response (AID 449754);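 note: counterscreen where caspase activation signals off-target toxicity not A1 inhibition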).
Method in brief: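 Material: A1-2A-BIM MEFs lacking Bax and Bak / Buffer or medium: RPMI-1640, 10% FBS / Compound: 100 nL pinned compound per well / Timing: 3 h compound at 37 °C, 1 h detection at RT / Technique: CaspaseGlo luminescence, reagent diluted 1:1 in 50 mM HEPES / Read-out basis: caspase activity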

Row | Structure (SMILES) | AC50
1 | Cc1ccc(NC(=O)c2ccc(N/N=C/c3cccc(O)c3)c([N+](=O)[O-])c2)cc1 | 27.3 µM
2 | O=C(N=Nc1c(O)[nH]c2ccc([N+](=O)[O-])cc12)c1cc(-c2ccccc2Cl)nc2ccccc12 | > 35 µM (inactive)
3 | Cc1c(CCOC(=O)c2ccc(N3CCOCC3)c([N+](=O)[O-])c2)sc[n+]1CC#N | > 35 µM (inactive)
4 | COc1ccc(-c2nc(NC(=O)c3n[nH]c(=O)c4ccccc34)sc2C)cc1 | > 35 µM (inactive)
5 | CC(=O)[C@]1(O)Cc2c(O)c3c(c(O)c2[C@@H](O[C@H]2C[C@H](N)[C@H](O)[C@H](C)O2)C1)C(=O)c1ccccc1C3=O | > 35 µM (inactive)
6 | CCOc1cccc(C(=O)Nc2cccc(-c3nnc(-c4ccc(C)cc4)o3)c2)c1 | 35.7 µM
7 | CCOC(=O)/C=c1\s/c(=C\c2ccc(C(=O)OC)cc2)c(=O)n1CC(=O)Nc1ccccc1 | > 35 µM (inactive)
8 | CC(C)c1cccc(-c2ccc3c(c2)S(=O)(=O)c2cccc(C(=O)NC4CCCC4)c2C3=O)c1 | > 35 µM (inactive)
9 | Cc1ccc(S(=O)(=O)c2nnn3c2nc(Nc2cccc(C)c2)c2ccccc23)cc1 | > 35 µM (inactive)
10 | O=C(CN(c1ccc(Br)cc1)S(=O)(=O)c1ccc(Cl)c([N+](=O)[O-])c1)NCCc1ccccc1 | > 35 µM (inactive)
11 | CC(C)CC(NC(=O)c1ccc(Cl)cc1)C(=O)OCC(=O)c1ccc2c(c1)NC(=O)CO2 (configuration not stated) | 6.3 µM
12 | CN1C2CCC1/C(=C/c1ccccn1)C(=O)/C2=C\c1ccccn1 | > 35 µM (inactive)
13 | O=C(Nc1ccc([N+](=O)[O-])cc1)c1nc[nH]c1C(=O)NC1CCCCC1 | > 35 µM (inactive)
14 | CC1(C)C[C@H](O)[C@]2(CO)[C@H](O)C[C@]3(C)C(=CCC4[C@@]5(C)CC[C@H](O)C(C)(C)C5CC[C@]43C)[C@@H]2C1 (some centres not stated) | > 35 µM (inactive)
15 | COc1cc(NC(=O)c2ccc(Cl)cc2Cl)ccc1-c1cc2ccccc2oc1=O | > 35 µM (inactive)
16 | O=C(Nc1ccc(-c2nc3cc(NC(=O)c4cccs4)ccc3o2)cc1)c1cccs1 | > 35 µM (inactive)
17 | N#Cc1c(C(F)(F)F)cc(-c2ccccc2)nc1SCC(=O)Nc1sc2c(c1C#N)CCC2 | > 35 µM (inactive)
18 | CC1CCN(Cc2c(C(=O)N/N=C/c3ccc(C(C)(C)C)cc3)nnn2-c2nonc2N)CC1 | > 35 µM (inactive)
19 | CC(C)c1cccc(-c2ccc3c(c2)S(=O)(=O)c2cccc(C(=O)NCc4ccccc4Cl)c2C3=O)c1 | > 35 µM (inactive)
20 | CC(=O)OC(C)(C)/C=C/C(=O)[C@](C)(O)C1[C@H](O)C[C@@]2(C)C3CC=C4C(C[C@H](O)C(=O)C4(C)C)[C@]3(C)C(=O)C[C@]12C (some centres not stated) | > 35 µM (inactive)
21 | NC(=S)c1cn(C2OC(CO)C(O)C2O)c2ncnc(N)c12 (configuration not stated) | > 35 µM (inactive)

Row | Structure (SMILES) | AC50
22 | COc1cc2ncnc(NCc3ccc(F)cc3)c2cc1OC | > 35 µM (inactive)
23 | COc1cc2c(cc1NC(=O)COC(=O)/C=C/c1ccccc1)oc1ccccc12 | > 35 µM (inactive)
24 | CC(C)(C)C1C/C(=C/c2ccccn2)C(=O)/C(=C/c2ccccn2)C1 (configuration not stated) | 8.26 µM
25 | CCOc1ccc(OCC(=O)N(CCC2=CCCCC2)c2c(N)n(Cc3ccccc3)c(=O)[nH]c2=O)cc1 | 18.8 µM
26 | COc1cc(NC(=O)c2cccs2)ccc1NC(=O)c1cc2ccccc2o1 | > 35 µM (inactive)
27 | CCOC(=O)CSC1=N/C(=C/c2ccc(-n3cncn3)cc2)C(=O)N1C(C)=O | > 35 µM (inactive)
28 | Cc1ccc(NC(=S)NC(NC(=O)Cc2cccc3ccccc23)C(Cl)(Cl)Cl)cc1 (configuration not stated) | 22.9 µM
29 | O=C(Oc1cccc(/C=N/Nc2nc(Nc3ccccc3)nc(N3CCOCC3)n2)c1)c1ccco1 | > 35 µM (inactive)
30 | Cn1cc([N+](=O)[O-])c(C(=O)Nc2cc(Oc3ccccc3)cc([N+](=O)[O-])c2)n1 | > 35 µM (inactive)
31 | COc1ccc(S(=O)(=O)N2CC(O)CC2C(=O)OCC(=O)Nc2ccc(Cl)cn2)cc1 (configuration not stated) | > 35 µM (inactive)
32 | CCc1ccc(NC(=O)c2nc(S(=O)(=O)Cc3ccccc3)ncc2Cl)cc1 | > 35 µM (inactive)
33 | CCS(=O)(=O)c1ncc(Cl)c(C(=O)Nc2ccccc2OC)n1 | > 35 µM (inactive)
34 | CCOc1cc(C(=O)CSc2nnc(CNc3ccc(Cl)cc3)o2)ccc1NC(=O)CC | 17.6 µM
35 | Cc1ccc(-c2nc(NC(=O)c3nn(C)cc3[N+](=O)[O-])sc2C)cc1C | 16.2 µM
36 | CCc1nnc(NC(=O)CSc2nc(-c3ccccc3)cc(-c3ccc(F)cc3)c2C#N)s1 | 35.8 µM
37 | O=C(Nc1ccc2oc(-c3ccccc3)nc2c1)c1ccccc1F | > 35 µM (inactive)
38 | O=C1/C(=C/c2ccc(N3CCOCC3)o2)SC(=Nc2ccccc2)N1CCc1c[nH]c2ccccc12 | 6.82 µM
39 | Cc1cccc(Nc2nc(N)c([N+](=O)[O-])c(N3CCCC(C)C3)n2)c1 (configuration not stated) | > 35 µM (inactive)
40 | CC(=O)Nc1ncnc2c1c(-c1ccc(Cl)cc1)nn2C(C)(C)C | > 35 µM (inactive)
41 | CC(=O)OC(C)(C)/C=C/C(=O)C(C)(O)C1[C@H](O)C[C@@]2(C)C3CC=C4C(CC[C@@H](O)C4(C)C)[C@]3(CO)C(=O)C[C@]12C (some centres not stated) | > 35 µM (inactive)
42 | COc1ccc(OC)c(NC(=O)c2cc3c(Cl)nc4ccccc4c3s2)c1 | > 35 µM (inactive)
